# Active and inactive are the calls of the source. No cut-off for these calls is given here.
# Assays:
# Leishmania braziliensis [1] = experiment: Antileishmanial activity against extracellular Leishmania braziliensis promastigotes after 72 hrs; type: functional, organism-based
# Procedure, shortened: (§1)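 Promastigotes grown in MTL medium plus 10% inactivated FBS, air atmosphere, 28 °C. Compounds at 100, 50, 25, 10 and 1 µM, DMSO 0.1%. Parasites counted in a Neubauer hemocytometer at 24, 48 and 72 h. Average of three separate determinations.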
# Leishmania peruviana [2] = experiment: Antileishmanial activity against extracellular Leishmania peruviana promastigotes after 72 hrs; type: functional, organism-based; procedure, shortened: as §1
# J774.2 = experiment: Cytotoxicity against BALB/c mouse J774.2 cells after 72 hrs by trypan blue assay; type: cell-based
# Procedure, shortened: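 J774.2 macrophages in MEM with 10% inactivated FBS, pH 7.2, seeded at 10⁵ cells/mL, 2 days at 37 °C in 5% CO₂. Fresh medium with compound at 100, 50, 25, 10 and 1 µM, 72 h. Dead cells counted by trypan blue (0.1% in phosphate buffer); viability relative to control. IC50 by linear regression of K_c values.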
# Leishmania peruviana [3] = experiment: Antileishmanial activity against Leishmania peruviana assessed as induction of death of parasite with distortion of parasite body at IC25 after 96 hrs by transmission electron microscopy; type: functional, organism-based
# Procedure, shortened: (§2)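 L. (V.) peruviana MHOM/PE/1984/LC26 or L. (V.) braziliensis MHOM/BR/1975/M2904 promastigotes at 5 × 10⁶ cells/mL in MTL medium plus 10% inactivated FBS, in air at 28 °C, with drug at IC25 for 96 h. Pellets were PBS-washed, fixed 2 h at 4 °C in 2% (v/v) p-formaldehyde-glutaraldehyde in 0.05 M cacodylate (pH 7.4), and examined by TEM against untreated parasites.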
# Leishmania peruviana [4] = experiment: Antileishmanial activity against Leishmania peruviana infected in BALB/c mouse J774.2 cells assessed as decrease in parasite infection rate measured on day 10 relative to control; type: functional; parameters: scale not given: the % may be the effect or the level left
# Leishmania peruviana [5] = experiment: Effect on pyruvate catabolite excretion in Leishmania peruviana promastigotes at IC25 after 96 hrs by NMR spectroscopy; type: functional, organism-based
# Procedure, shortened: (§3)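 Promastigotes of L. (V.) peruviana or L. (V.) braziliensis in MTL medium (initial 5 × 10⁵ cells/mL) received drug at IC25; controls were untreated. After 96 h at 28 °C, cells were spun down at 1500 rpm for 10 min. Excreted end metabolites in the cell-free medium were identified by ¹H NMR and compared with fresh medium and untreated cultures.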
# Leishmania peruviana [6] = experiment: Antileishmanial activity against Leishmania peruviana assessed as abundance of morphologically altered glycosomes at IC25 after 96 hrs by transmission electron microscopy; type: functional, organism-based
# [7] = Ratio of compound IC50 to pentostam IC50 for BALB/c mouse J774.2 cells; type: ADME, cell-based; conditions: read-out: Ratio IC50
# Leishmania peruviana [8] = experiment: Effect on glycerol catabolite excretion in Leishmania peruviana promastigotes at IC25 after 96 hrs by NMR spectroscopy; type: functional, organism-based; procedure, shortened: as §3
# Leishmania peruviana [9] = experiment: Antileishmanial activity against intracellular Leishmania peruviana amastigotes after 10 days by Giemsa staining
# Leishmania peruviana [10] = experiment: Antileishmanial activity against Leishmania peruviana in BALB/c mouse J774.2 cells assessed as reduction of morphological conversion to parasite amastigote number per cell measured on day 10 by Giemsa staining relative to control; type: functional; parameters: scale not given: the % may be the effect or the level left
# Leishmania peruviana [11] = experiment: Inhibition of acetate catabolite excretion in Leishmania peruviana promastigotes at IC25 after 96 hrs by NMR spectroscopy; type: functional; procedure, shortened: as §3
# Leishmania peruviana [12] = experiment: Increase in L-alanine catabolite excretion in Leishmania peruviana promastigotes at IC25 after 96 hrs by NMR spectroscopy; type: functional, organism-based; procedure, shortened: as §3
# Leishmania braziliensis [13] = experiment: Antileishmanial activity against intracellular Leishmania braziliensis amastigotes after 72 hrs by Giemsa staining; type: functional, organism-based
# Leishmania peruviana [14] = experiment: Antileishmanial activity against Leishmania peruviana assessed as disruption of parasite cytoplasm at IC25 after 96 hrs by transmission electron microscopy; type: functional, organism-based; procedure, shortened: as §2
# Leishmania peruviana [15] = experiment: Inhibition of succinate catabolite excretion in Leishmania peruviana promastigotes at IC25 after 96 hrs by NMR spectroscopy; type: functional; procedure, shortened: as §3
# [16] = Ratio of compound IC50 to glucatim IC50 for BALB/c mouse J774.2 cells; type: ADME, cell-based; conditions: read-out: Ratio IC50
# [17] = Mus musculus, BALB/c, J774.2, 72 h
compound,measurement,setting,value
O=c1c(O)c(-c2ccc(O)c(O)c2)oc2cc(O)cc(O)c12 [QUERCETIN],IC50,"Leishmania braziliensis [1]; Leishmania braziliensis, 72 h",30.5 µM
same,IC50,"Leishmania peruviana [2]; Leishmania peruviana, 72 h",60 µM
same,IC50,J774.2; [17],125 µM
O=c1c(O[C@@H]2O[C@H](CO)[C@H](O)[C@H](O)[C@H]2O)c(-c2ccc(O)cc2)oc2cc(O)cc(O)c12 [TRIFOLIN],IC50,"Leishmania braziliensis [1]; Leishmania braziliensis, 72 h",52.5 µM
same,IC50,"Leishmania peruviana [2]; Leishmania peruviana, 72 h",53.3 µM
same,IC50,J774.2; [17],161 µM
CC(=O)Oc1cc(OC(C)=O)c2c(=O)c(OC(C)=O)c(-c3ccc(OC(C)=O)c(OC(C)=O)c3)oc2c1,Activity,Leishmania peruviana [3],Active
same,Activity,Leishmania peruviana [4],40%
same,IC50,"Leishmania braziliensis [1]; Leishmania braziliensis, 72 h",46.8 µM
same,Activity,Leishmania peruviana [5],Active
same,Activity,Leishmania peruviana [6],Active
same,selectivity ratio,[7],10
same,Activity,Leishmania peruviana [8],Active
same,Activity,Leishmania peruviana [9],Active
same,Activity,Leishmania peruviana [10],72%
same,inhibition (INH),Leishmania peruviana [11],30%
same,Activity,Leishmania peruviana [12],Active
same,Activity,Leishmania braziliensis [13],Active
same,IC50,"Leishmania peruviana [2]; Leishmania peruviana, 72 h",11.2 µM
same,Activity,Leishmania peruviana [14],Active
same,IC50,J774.2; [17],109 µM
same,inhibition (INH),Leishmania peruviana [15],30%
same,selectivity ratio,[16],10
MEGLUMINE ANTIMONATE,IC50,Leishmania braziliensis [1],25.6 µM
same,IC50,Leishmania peruviana [2],15.3 µM
same,IC50,J774.2; j774.2,15.2 µM
CC(=O)OC[C@H]1O[C@@H](Oc2c(-c3ccc(O)c(O)c3)oc3cc(O)cc(O)c3c2=O)[C@H](O)[C@@H](O)[C@H]1O,IC50,"Leishmania braziliensis [1]; Leishmania braziliensis, 72 h",51.6 µM
same,IC50,"Leishmania peruviana [2]; Leishmania peruviana, 72 h",87 µM
same,IC50,J774.2; [17],61.3 µM
O=c1c(O)c(-c2ccc(O)cc2)oc2cc(O)cc(O)c12 [KAEMPFEROL],IC50,"Leishmania braziliensis [1]; Leishmania braziliensis, 72 h",53.6 µM
same,IC50,"Leishmania peruviana [2]; Leishmania peruviana, 72 h",71.3 µM
same,IC50,J774.2; [17],53.7 µM
